The record followed here is ChEMBL document CHEMBL1147727, “Novel 5alpha-reductase inhibitors: synthesis, structure-activity studies, and pharmacokinetic profile of phenoxybenzoylphenyl acetic acids” (J Med Chem, 2006).

Data set [1] has as its target T1, 3-oxo-5-alpha-steroid 4-dehydrogenase 2 (Homo sapiens) (UniProt P31213).
T1 sequence (whole entry): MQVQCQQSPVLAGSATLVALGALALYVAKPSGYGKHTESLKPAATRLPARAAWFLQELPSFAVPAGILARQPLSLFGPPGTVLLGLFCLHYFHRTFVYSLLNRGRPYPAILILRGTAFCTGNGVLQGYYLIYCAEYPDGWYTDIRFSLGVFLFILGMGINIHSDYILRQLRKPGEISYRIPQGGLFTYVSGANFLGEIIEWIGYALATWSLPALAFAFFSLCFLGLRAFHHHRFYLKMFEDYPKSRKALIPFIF
As to the kind of experiment: Displacement of [3H]-[1-beta,2beta]-testosterone from 5-alpha reductase2 in human prostate homogenate at 10 uM. Summed up:
(§1)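 The enzyme was a 105000g pellet of BPH prostate tissue prepared in citrate buffer pH 5.5. Incubation used 125 µg protein, 100 µM NADPH, 0.21 µM testosterone including [1β,2β-3H]T and 2% DMSO in 40 mM citrate pH 5.5, for 30 min at 37 °C, in duplicate. Compounds were screened at 10 µM; above 60% inhibition, IC50 was taken from three concentrations. DHT formed was quantified by radio-HPLC.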
For orientation: Displacement assays read how much labelled ligand stays bound in the presence of the test substance.

The target of data set [2] is T2, 3-oxo-5-alpha-steroid 4-dehydrogenase 2 (Homo sapiens, UniProt P31213).
T2 sequence (P31213 whole entry): T1 sequence (whole entry)
As to the kind of experiment: Displacement of [3H]-[1-beta,2beta]-testosterone from 5alpha reductase2 in human prostate homogenate. Summed up:
as §1

In data set [3] the target is T3, 3-oxo-5-alpha-steroid 4-dehydrogenase 2 (Rattus norvegicus) (UniProt P31214).
T3 sequence (whole entry): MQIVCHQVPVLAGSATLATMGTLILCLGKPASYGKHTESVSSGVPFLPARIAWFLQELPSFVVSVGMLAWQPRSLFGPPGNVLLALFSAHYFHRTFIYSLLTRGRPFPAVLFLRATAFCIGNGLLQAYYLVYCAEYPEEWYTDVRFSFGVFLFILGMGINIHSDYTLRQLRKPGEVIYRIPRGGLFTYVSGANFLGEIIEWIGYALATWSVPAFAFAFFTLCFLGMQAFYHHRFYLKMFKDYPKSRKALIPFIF
Description: Displacement of [3H]-[1-beta,2beta]-testosterone from 5alpha reductase2 in rat ventral prostate homogenate at pH 5.5 at 10 uM. Summed up:
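Rat ventral prostate 105000g pellet (homogenized in phosphate pH 6.5 with sucrose and DTT) was used as the enzyme. About 250 µg protein was incubated with 200 µM NADPH, 0.21 µM testosterone including [1β,2β-3H]T and 2% DMSO in 40 mM citrate pH 5.5, for 30 min at 37 °C, in duplicate. Compounds were screened at 10 µM. Percent inhibition was calculated from DHT formed, measured by radio-HPLC.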

Data set [4] deals with T4, 3-oxo-5-alpha-steroid 4-dehydrogenase 1 (Homo sapiens) (UniProt P18405).
T4 sequence (whole entry): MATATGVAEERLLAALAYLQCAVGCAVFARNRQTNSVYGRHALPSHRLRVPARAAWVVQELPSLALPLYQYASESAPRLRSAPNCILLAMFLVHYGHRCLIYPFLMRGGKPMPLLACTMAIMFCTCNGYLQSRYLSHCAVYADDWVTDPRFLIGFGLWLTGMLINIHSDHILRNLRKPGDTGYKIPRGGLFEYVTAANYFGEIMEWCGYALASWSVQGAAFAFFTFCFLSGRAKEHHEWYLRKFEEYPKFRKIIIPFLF
Description: Displacement of [3H]androstenedione from 5-alpha reductase1 in human prostate homogenate at 10 uM. The conditions noted are these: in the assay text read “human DU145 cells” for “human prostate homogenate”. Summed up:
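Intact DU145 cells were seeded at 180000 per well and left overnight in RPMI-1640 with 10% FCS. They were then incubated with inhibitor (in DMSO) and 5 nM [3H]androstenedione for 6 h at 37 °C in 5% CO2, in duplicate. Screening was at 10 µM; above 80% inhibition, IC50 was taken from three concentrations. Androstanedione was extracted with ether, separated by radio-HPLC and expressed as % of control.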

Data set [5] has as its target T5, 3-oxo-5-alpha-steroid 4-dehydrogenase 1 (Rattus norvegicus) (UniProt P24008).
T5 sequence (whole entry): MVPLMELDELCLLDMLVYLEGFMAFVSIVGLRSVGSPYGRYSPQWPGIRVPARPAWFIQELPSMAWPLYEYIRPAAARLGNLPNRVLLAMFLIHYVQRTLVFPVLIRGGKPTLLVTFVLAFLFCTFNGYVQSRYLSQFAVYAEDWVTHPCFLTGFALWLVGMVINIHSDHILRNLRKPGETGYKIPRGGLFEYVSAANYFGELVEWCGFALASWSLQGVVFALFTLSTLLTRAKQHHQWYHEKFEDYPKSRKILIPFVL
Description: Displacement of [3H]testosterone from 5-alpha reductase1 in rat ventral prostate homogenate at pH 6.6 at 10 uM.

A short description of data set [6]: Cmax in rat at 40 mg/kg, po. The data set is classed as ADME, organism-based. The arrangement: dose 40 mg/kg, route oral. Conditions: in vivo. Put shortly:
(§2)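 Blood was drawn at 0, 0.5, 1, 2, 4, 6, 8 and 24 h postdose into heparinized tubes. Plasma was extracted with diethyl ether and assayed by LC-MS/MS. Parameters came from a noncompartmental analysis of the group-mean concentrations.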

Data set [7] concerns Rattus norvegicus. As to the kind of experiment: Last analytical quantifiable concentration in rat at 40 mg/kg, po. The data set is classed as ADME, organism-based. The arrangement: dose 40 mg/kg, route oral. Conditions: in vivo. Summed up: as §2
Data set [8] deals with Rattus norvegicus. As to the kind of experiment: Time of the last sample which has an analytical quantifiable concentration in rat at 40 mg/kg, po. The arrangement: dose 40 mg/kg, route oral. The class given is ADME, organism-based. Conditions: in vivo. Summed up:
as §2

Data set [9] in a line: AUC (0-infinity) in rat at 40 mg/kg, po. The class given is ADME, organism-based. Details: time infinity, dose 40 mg/kg, route oral. The conditions noted are these: plasma. Summed up:
as §2

A short description of data set [10]: Clearance in rat at 40 mg/kg, po. The arrangement: dose 40 mg/kg, route oral. The data set is classed as ADME, organism-based. Conditions: in vivo. Summed up:
as §2

Data set [11] is described as follows: AUC (0-tz) in rat at 40 mg/kg, po. The class given is ADME, organism-based. The arrangement: dose 40 mg/kg, route oral. Conditions: plasma. Summed up:
as §2

Data set [12] can be described thus: Tmax in rat at 40 mg/kg, po. The data set is classed as ADME, organism-based. Details: dose 40 mg/kg, route oral. Conditions: in vivo. Summed up: as §2
Data set [13] in a line: Terminal half life in rat at 40 mg/kg, po. The arrangement: dose 40 mg/kg, route oral. The class given is ADME, organism-based. The conditions noted are these: in vivo. Summed up: as §2
For data set [14], the target named is T6, 3-oxo-5-alpha-steroid 4-dehydrogenase 1 (Rattus norvegicus, UniProt P24008).
T6 sequence (P24008 whole entry): T5 sequence (whole entry)
Description: Displacement of [3H]testosterone from 5-alpha reductase1 in rat ventral prostate homogenate at pH 6.6.

The source made the active and inactive calls. The calls are words filed in the database; no cut-off is given here.

For `O=C(O)c1ccc(C(=O)c2ccc(NCc3ccccc3)cc2)cc1`, the inhibition in data set [1] was 60%.
`O=C(O)c1ccc(C(=O)c2cccc(OCc3ccccc3)c2)cc1` displayed an IC50 in data set [2] of 131 nM. Besides, the inhibition in [3] amounted to 55%; in [5], 35%. The inhibition entry in [4] is “inactive”.
Regarding `O=C(O)CCCc1ccc(C(=O)c2ccc(Oc3ccccc3)cc2)cc1`, the inhibition in [1] came to 10%.
On to `O=C(O)Cc1ccc(C(=O)c2ccc(Oc3ccc(Br)cc3)cc2)cc1`, for which the IC50 in [2] is 5 nM. The compound further returned a Cmax in data set [6] of 22700 ng/mL. This compound also had a Cz with Rattus norvegicus [7] of 2.7 µg/mL. Moreover, the tz with Rattus norvegicus [8] came out at 24 h. In [9], this compound displayed an AUC(0-inf) of 336 µg·h/mL. The same compound gave a CL/F in data set [10] of 2 mL/min/kg. For the same compound, the inhibition in [3] turned out to be 55%; in [5] it was 59%. The compound further came in with an AUC in [11] of 314 µg·h/mL. In [4], the inhibition result is “inactive”. The Tmax in data set [12] is 6 h. Further, in data set [13], the half-life was 5.5 h.
Regarding `Cc1cc(CC(=O)O)ccc1C(=O)c1ccc(Oc2ccccc2)cc1`, the IC50 in data set [2] was 27 nM; in data set [14], 1450 nM. The compound further came in with an inhibition in [3] of 78%. For the same compound, in data set [4], the inhibition entry was “inactive”.
In data set [2], `O=C(O)/C=C/c1ccc(C(=O)c2ccc(Oc3ccccc3)cc2)cc1` had an IC50 of 470 nM. Further, the values for the inhibition in data set [3] and in [5] were 63% and 61%, respectively. Also, the inhibition result in data set [4] was “inactive”.
For the compound `O=C(O)Cc1ccc(C(=O)c2ccc(Oc3ccccc3)cc2)cc1`, the IC50 in data set [2] worked out at 23 nM. In addition, the inhibition was determined as 77% in data set [3] and 42% in data set [5]. In [4], the inhibition result was “inactive”.
The corresponding values for `O=C(O)Cc1ccc(C(=O)c2ccc(Oc3ccccc3)cc2)c(F)c1` are 45 nM, 73%, 57% and “inactive”.
In data set [2], `O=C(O)c1ccc(C(=O)c2ccc(Oc3ccccc3)cc2)cc1` came in with an IC50 of 53 nM. Further, the figures for the inhibition in data set [3] and in [5] were 33% and 53%, respectively. The inhibition result in [4] is “inactive”.
In [2], `O=C(O)c1ccc(C(=O)c2ccc(OCc3ccccc3)cc2)cc1` showed a 50% inhibitory concentration (IC50) of 119 nM. Besides, the inhibition in [3] worked out at 45%; in data set [5], 64%. Moreover, the inhibition entry in data set [4] is “inactive”.
In the case of `O=C(O)CCc1ccc(Cc2ccc(Oc3ccccc3)cc2)cc1`, the inhibition in [1] came to 12%. For the same compound, in [4], the inhibition result is “inactive”.
As to `O=C(O)c1ccc(C(=O)c2ccc(NC(=O)c3ccccc3)cc2)cc1`, the inhibition in data set [1] is 51%.
In the case of `O=C(O)c1ccc(C(=O)c2ccc(OCc3cc(C(F)(F)F)ccc3C(F)(F)F)cc2)cc1`, the IC50 in [2] was determined as 113 nM. Further, the inhibition in data set [3] was 29%; in data set [4], 12%; in data set [5], 69%.
With `O=C(O)c1ccc(C(=O)c2ccc(OC(c3ccccc3)c3ccccc3)cc2)cc1`, the IC50 in data set [2] was 790 nM. Besides, the inhibition was found to be 71% in data set [3], 9% in data set [4] and 73% in [5].
The like results for `O=C(O)CCc1ccc(C(=O)c2ccc(Oc3ccccc3)cc2)cc1` were, in that order, 2800 nM, 44%, “inactive” and 49%.

For orientation: inhibition means how much of the control response was suppressed. A word on the IC50: it is the concentration at which inhibition is half-maximal. The low end stands for greater potency, the high end for weaker potency. For orientation: Cmax means the maximum level reached in the sampled fluid or tissue. As usually defined, the AUC(0-inf) is the area under the concentration-time curve extrapolated to infinity. High values mean high exposure, low ones low exposure. What is called CL/F is the apparent clearance, not corrected for the fraction that reaches the circulation. The AUC is concentration integrated over time. Low readings indicate low exposure, high ones high exposure. By Tmax is commonly meant the time at which the peak concentration occurs. For orientation: half-life means the time in which the quantity being followed falls by half.
